Measured values taken from ChEMBL document CHEMBL5038577, “First-Time Disclosure of CVN424, a Potent and Selective GPR6 Inverse Agonist for the Treatment of Parkinson's Disease: Discovery, Pharmacological Validation, and Identification of a Clinical Candidate” (J Med Chem, 2021).
Active and inactive are the calls of the source. The calls are words filed in the database; no cut-off is given here.

Assays:
[1] = target: T1, G-protein coupled receptor 6 (Homo sapiens, UniProt P46095); experiment: Inverse agonist activity at human GPR6 expressed in CHO-K1 cells assessed as modulation of cAMP level incubated for 20 hrs by TR-FRET assay relative to control; assay type: functional, cell-based; details: filed as inverse agonist
In short: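 T-REx-CHO-K1 cells stably carrying tetracycline-inducible human GPR6 were induced with 2.0 μg/mL doxycycline for 20 h at 37 °C. Constitutive activity was measured with no agonist. Compound in Krebs Ringer's buffer with 0.5% fatty-acid-free BSA was added for 45 min at 37 °C. Eu-cAMP tracer (10 min) and ULight anti-cAMP antibody (1 h, RT) followed for TR-FRET. Four-parameter logistic fit; ≥2 experiments, triplicate.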

[2] = target: T1, G-protein coupled receptor 6; experiment: Inverse agonist activity at human GPR6 expressed in CHO-K1 cells assessed as modulation of cAMP level incubated for 20 hrs by TR-FRET assay; assay type: functional, cell-based
In short: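 T-REx-CHO-K1 cells stably carrying tetracycline-inducible human GPR6 were induced with 2.0 μg/mL doxycycline for 20 h at 37 °C. No agonist was added, since receptor constitutive activity is used. Compound in Krebs Ringer's buffer with 0.5% fatty acid free BSA for 45 min at 37 °C. cAMP read by Eu-cAMP tracer/ULight anti-cAMP antibody TR-FRET. Four-parameter logistic fit; EC50 is the mean of ≥2 experiments, triplicate concentrations.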

[3] = target: Voltage-gated inwardly rectifying potassium channel KCNH2 (Homo sapiens, UniProt Q12809); experiment: Inhibition of human ERG; assay type: toxicity
[4] = Unbound intrinsic clearance in human hepatocytes; assay type: ADME, cell-based, Hepatocyte
[5] = target: T1, G-protein coupled receptor 6; experiment: Displacement of 3H-RL338 from human GPR6 expressed in T-REx-CHO-GPR6 cells assessed as inhibition constant by competition binding assay; assay type: cell-based
In short: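 Competition filtration binding on membranes from doxycycline-inducible T-REx-CHO cells expressing human GPR6 (15 μg/well). Tracer is 3H-RL-338, and test compound top concentration is 5 μM final. Buffer: 50 mM Tris pH 7.4, 50 mM NaCl, 6 mM MgCl2, 0.1% fatty acid free BSA, protease inhibitors. Incubated 2 h at room temperature, filtered, washed cold, scintillation counted. IC50 comes from a four-parameter fit; Ki by Cheng–Prusoff using the 3H-RL-338 Kd (2.4 or 5 nM, by batch).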

[6] = Intrinsic clearance in human hepatocytes; assay type: ADME, cell-based, Hepatocyte; details: read-out: CLH
[7] = Permeability of compound across apical to basolateral side in pig LLC-PK1 cells expressing MDR1; assay type: ADME, cell-based, Sus scrofa; details: read-out: permeability
[8] = Intrinsic clearance in human liver microsomes; assay type: ADME, Microsome; details: read-out: CLH
P-gp (MDR1, ABCB1) = P-gp (MDR1, ABCB1) (Homo sapiens, UniProt P08183); experiment: Substrate activity at P-gp (unknown origin) transfected in pig LLC-PK1 cells expressing MDR1 gene assessed as efflux ratio; assay type: ADME, cell-based
[9] = Lipophilicity, log D of compound; assay type: physicochemical; details: octanol/water
Homo sapiens [10] = organism: Homo sapiens; experiment: Selectivity for human GPR6 over human GRP12 assessed as fold change
Cytochrome P450 2D6 = Cytochrome P450 2D6 (Homo sapiens, UniProt P10635); experiment: Inhibition of CYP2D6 (unknown origin); assay type: ADME
Homo sapiens [11] = organism: Homo sapiens; experiment: Selectivity for human GPR6 over human GRP3 assessed as fold change
hERG (KCNH2) = hERG (KCNH2) (Homo sapiens, UniProt Q12809); experiment: Inhibition of human ERG at 10 uM relative to control; assay type: toxicity
Mus musculus [12] = experiment: Reversal of haloperidol-induced catalepsy in C57BL/6 mouse assessed as reduction in catalepsy at 0.3 mg/kg, ip measured after 120 min; assay type: functional, organism-based
In short: (§1)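 Wild-type C57BL/6J and GPR6 knock-out male mice (n = 6/group): KW6002 at 0.3 mg/kg i.p. given with haloperidol 1 mg/kg i.p. Bar test at 120 min: bar 2' high, maximum 60 s, three trials averaged.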

Mus musculus [13] = experiment: Reversal of haloperidol-induced catalepsy in GPR6 knock out mouse assessed as reduction in catalepsy at 0.3 mg/kg, ip measured after 120 min; assay type: functional, organism-based; in short: as §1
Rattus norvegicus [14] = experiment: Reversal of haloperidol-induced catalepsy in Sprague-Dawley rat assessed as reduction in catalepsy at 0.6 mg/kg, ip measured after 120 min; assay type: functional, organism-based
In short: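 Positive-control arm in male Sprague-Dawley rats (n = 9–10/group): A2A antagonist KW6002 at 0.6 mg/kg i.p., given together with haloperidol 1 mg/kg i.p. Bar test at 120 min: bar 6' high, up to 60 s, mean of three trials.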

Rattus norvegicus [15] = experiment: Reversal of haloperidol-induced catalepsy in Sprague-Dawley rat assessed as reduction in catalepsy at 0.1 to 30 mg/kg, sc measured after 120 min; assay type: functional, organism-based; details: dose 0.1-30 mg/kg
In short: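 Male Sprague-Dawley rats (n = 9–10/group) received haloperidol 1 mg/kg i.p. together with vehicle (10% DMSO, 0.5% methylcellulose) or compound at 0.1–30 mg/kg s.c. Bar test at 120 min: front paws placed on a bar 6' high, time recorded up to 60 s. Three trials were averaged.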

Mus musculus [16] = experiment: Reversal of haloperidol-induced catalepsy in GPR6 knock out mouse assessed as reduction in catalepsy at 30 mg/kg, sc measured after 120 min; assay type: functional, organism-based
In short: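 Male GPR6 knock-out mice (n = 6/group) received haloperidol 1 mg/kg i.p. with vehicle (10% DMSO, 0.5% methylcellulose) or compound 30 mg/kg s.c. at the same time. Bar test at 120 min: bar 2' high, up to 60 s, average of three trials.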

Chain of hERG (KCNH2) (Q12809 whole entry): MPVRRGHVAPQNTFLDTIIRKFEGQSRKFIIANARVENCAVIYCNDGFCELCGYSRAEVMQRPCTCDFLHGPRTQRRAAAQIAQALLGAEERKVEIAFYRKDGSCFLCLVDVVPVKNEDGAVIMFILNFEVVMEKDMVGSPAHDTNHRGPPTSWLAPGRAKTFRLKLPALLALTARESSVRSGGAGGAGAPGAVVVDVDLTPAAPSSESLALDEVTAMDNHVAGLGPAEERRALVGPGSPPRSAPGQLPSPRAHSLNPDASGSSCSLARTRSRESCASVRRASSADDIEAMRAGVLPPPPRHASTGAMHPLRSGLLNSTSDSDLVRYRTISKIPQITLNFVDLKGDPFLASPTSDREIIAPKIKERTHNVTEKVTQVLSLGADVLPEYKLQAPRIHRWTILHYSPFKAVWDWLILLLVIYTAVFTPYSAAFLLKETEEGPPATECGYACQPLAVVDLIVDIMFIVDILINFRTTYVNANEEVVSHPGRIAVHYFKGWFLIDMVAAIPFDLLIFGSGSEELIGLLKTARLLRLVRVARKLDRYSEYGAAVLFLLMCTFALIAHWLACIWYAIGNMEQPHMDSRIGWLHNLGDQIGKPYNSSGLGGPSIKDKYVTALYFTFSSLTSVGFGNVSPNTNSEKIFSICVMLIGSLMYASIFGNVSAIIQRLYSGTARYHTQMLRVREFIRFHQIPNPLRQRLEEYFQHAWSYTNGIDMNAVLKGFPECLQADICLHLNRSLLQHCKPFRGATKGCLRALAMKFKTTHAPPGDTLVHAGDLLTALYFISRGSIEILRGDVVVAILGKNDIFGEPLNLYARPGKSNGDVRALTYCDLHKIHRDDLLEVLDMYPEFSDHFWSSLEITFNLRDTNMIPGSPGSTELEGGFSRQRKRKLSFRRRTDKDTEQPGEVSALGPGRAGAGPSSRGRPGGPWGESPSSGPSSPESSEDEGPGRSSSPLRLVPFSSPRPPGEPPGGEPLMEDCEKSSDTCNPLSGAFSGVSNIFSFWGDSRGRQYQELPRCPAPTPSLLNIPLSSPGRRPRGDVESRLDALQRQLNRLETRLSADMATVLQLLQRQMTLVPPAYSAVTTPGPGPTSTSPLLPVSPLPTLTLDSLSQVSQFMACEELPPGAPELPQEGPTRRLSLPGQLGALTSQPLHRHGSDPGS
Chain of Cytochrome P450 2D6 (P10635 whole entry): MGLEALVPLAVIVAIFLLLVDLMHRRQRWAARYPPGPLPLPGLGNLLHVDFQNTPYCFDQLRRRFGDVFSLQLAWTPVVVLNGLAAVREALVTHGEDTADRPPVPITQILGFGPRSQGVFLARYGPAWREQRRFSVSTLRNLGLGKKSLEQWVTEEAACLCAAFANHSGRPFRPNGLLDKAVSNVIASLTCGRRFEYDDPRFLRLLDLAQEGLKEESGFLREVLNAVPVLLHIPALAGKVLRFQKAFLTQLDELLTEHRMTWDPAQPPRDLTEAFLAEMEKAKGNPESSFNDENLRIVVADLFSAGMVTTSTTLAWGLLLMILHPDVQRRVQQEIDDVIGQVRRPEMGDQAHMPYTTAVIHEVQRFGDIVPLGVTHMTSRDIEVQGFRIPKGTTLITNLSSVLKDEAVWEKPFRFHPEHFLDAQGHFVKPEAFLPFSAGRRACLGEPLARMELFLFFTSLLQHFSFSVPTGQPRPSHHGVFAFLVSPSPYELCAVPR
T1 sequence (P46095 whole entry): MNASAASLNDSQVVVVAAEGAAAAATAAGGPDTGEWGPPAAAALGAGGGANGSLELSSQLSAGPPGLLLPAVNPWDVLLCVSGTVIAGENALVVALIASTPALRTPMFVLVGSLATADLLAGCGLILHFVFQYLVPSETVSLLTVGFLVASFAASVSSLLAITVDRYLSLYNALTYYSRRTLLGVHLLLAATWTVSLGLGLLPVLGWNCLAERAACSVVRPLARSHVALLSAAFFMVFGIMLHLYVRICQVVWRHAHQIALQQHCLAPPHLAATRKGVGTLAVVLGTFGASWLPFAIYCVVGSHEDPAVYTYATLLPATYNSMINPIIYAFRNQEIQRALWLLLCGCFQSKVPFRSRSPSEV
Chain of P-gp (MDR1, ABCB1) (P08183 whole entry): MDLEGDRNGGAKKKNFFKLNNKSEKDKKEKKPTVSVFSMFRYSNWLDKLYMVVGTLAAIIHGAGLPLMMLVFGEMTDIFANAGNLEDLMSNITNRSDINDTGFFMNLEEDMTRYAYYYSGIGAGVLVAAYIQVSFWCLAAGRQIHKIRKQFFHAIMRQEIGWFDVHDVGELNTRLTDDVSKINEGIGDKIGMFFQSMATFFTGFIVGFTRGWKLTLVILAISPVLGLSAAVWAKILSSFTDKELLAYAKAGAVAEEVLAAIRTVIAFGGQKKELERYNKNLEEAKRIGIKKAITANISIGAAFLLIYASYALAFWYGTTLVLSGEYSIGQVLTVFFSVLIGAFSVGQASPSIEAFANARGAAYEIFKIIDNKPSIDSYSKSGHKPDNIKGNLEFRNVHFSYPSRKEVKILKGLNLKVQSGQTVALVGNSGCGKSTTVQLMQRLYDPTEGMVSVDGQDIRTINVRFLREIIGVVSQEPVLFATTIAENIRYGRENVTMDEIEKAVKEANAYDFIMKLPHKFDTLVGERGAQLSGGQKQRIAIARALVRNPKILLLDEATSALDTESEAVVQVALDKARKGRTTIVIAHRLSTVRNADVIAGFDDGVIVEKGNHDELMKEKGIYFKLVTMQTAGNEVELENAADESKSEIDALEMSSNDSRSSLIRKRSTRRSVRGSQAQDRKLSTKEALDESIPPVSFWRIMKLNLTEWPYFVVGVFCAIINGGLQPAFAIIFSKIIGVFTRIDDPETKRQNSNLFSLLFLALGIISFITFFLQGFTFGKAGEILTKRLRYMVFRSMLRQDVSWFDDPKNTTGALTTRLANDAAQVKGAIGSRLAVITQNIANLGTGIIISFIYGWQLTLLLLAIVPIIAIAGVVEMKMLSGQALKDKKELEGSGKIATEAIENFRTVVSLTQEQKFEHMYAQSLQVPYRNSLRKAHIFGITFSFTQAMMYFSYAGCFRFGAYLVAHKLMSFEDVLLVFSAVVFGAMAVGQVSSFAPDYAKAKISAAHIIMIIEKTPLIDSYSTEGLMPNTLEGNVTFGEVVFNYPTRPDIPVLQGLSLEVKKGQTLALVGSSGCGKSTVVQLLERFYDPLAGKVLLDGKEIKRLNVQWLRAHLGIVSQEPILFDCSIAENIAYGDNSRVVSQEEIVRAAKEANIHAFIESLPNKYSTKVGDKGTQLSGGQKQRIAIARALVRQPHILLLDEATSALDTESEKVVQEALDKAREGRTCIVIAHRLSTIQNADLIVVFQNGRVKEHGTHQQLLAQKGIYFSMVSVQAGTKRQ
Chain of Voltage-gated inwardly rectifying potassium channel KCNH2 (Q12809 whole entry): as the sequence (Q12809 whole entry) above

SMILES | Emax [1] | EC50 [2] | fold change (FC) (Homo sapiens [10]) | IC50 (Cytochrome P450 2D6) | fold change (FC) (Homo sapiens [11]) | inhibition at 10 µM (hERG (KCNH2)) | other results
Cc1cccc(CN2CCN(c3nc4nonc4nc3NC3CC3)CC2)c1 | 73% | 43000 nM |  |  |  |  | 
CC(=O)N1CCc2nc(N3CCC(Oc4ccc(F)cc4F)CC3)c(N[C@@H]3CCOC3)nc2C1 |  | 38000 nM |  |  |  |  | IC50 [3]: 3500 nM; fraction unbound [4]: 0.51; Ki [5]: 9.4 nM; CLint scaled [6]: 48 mL/min/kg; Papp A→B [7]: 17 ×10⁻⁶ cm/s; CLint scaled [8]: 62 mL/min/kg; efflux ratio (P-gp (MDR1, ABCB1)): 0.7; logD [9]: 3.6
CC(C)Nc1nc2c(nc1N1CCC(Oc3ccc(F)cc3F)CC1)CCN(C)C2 |  | 89 nM | 69 | > 10000 nM | 21 | 36% | 
CCn1c(=O)c2c(nc(/C=C/c3ccc(OC)c(OC)c3)n2C)n(CC)c1=O |  |  |  |  |  |  | Activity (Mus musculus [12]): Active; Activity (Mus musculus [13]): Active; Activity (Rattus norvegicus [14]): Active
Cc1cc2nc(NC3CC3)c(N3CCC(Oc4ccc(F)cc4F)CC3)nc2cn1 |  | 29 nM | 105 | 6310 nM | 19 | 75% | 
CCC(=O)N1CCc2nc(N3CCN(Cc4ccc(F)cc4F)CC3)c(NC(C)C)nc2C1 |  | 30 nM | 16 | > 10000 nM | 20 |  | 
Cc1cc2nc(NC(C)C)c(N3CCC(Oc4ccc(F)cc4F)CC3)nc2cn1 |  | 16 nM | 27 | 6310 nM | 13 | 75% | 
CC(C)Nc1nc2ccncc2nc1N1CCN(Cc2ccc(F)cc2F)CC1 |  | 21 nM | 14 |  | 9 |  | 
Cc1cc2nc(N3CCC(Oc4ccc(F)cc4F)CC3)c(NC(C)C)nc2cn1 |  | 61000 nM | 47 | 3980 nM | 19 | 71% | 
Cc1cc2nc(N3CCC(Oc4ccc(F)cc4F)CC3)c(NC3CC3)nc2cn1 |  | 95 nM | 105 | 6310 nM | 19 |  | 
CC(C)Nc1nc2cc(C#N)ncc2nc1N1CCC(Oc2ccc(F)cc2F)CC1 |  | 55 nM | 13 |  | 6 |  | 
Cc1cc2nc(NC(C)C)c(N3CCN(Cc4ccc(F)cc4F)CC3)nc2cn1 |  | 51000 nM | 19 | 3980 nM | 5 | 13% | 

Continued, in another order:

Emax [1] | EC50 [2] | fold change (FC) (Homo sapiens [10]) | IC50 (Cytochrome P450 2D6) | fold change (FC) (Homo sapiens [11]) | SMILES | inhibition at 10 µM (hERG (KCNH2)) | other results
102% | 55 nM |  |  |  | Clc1ccc(Cl)c(CN2CCN(c3nc4ccncc4nc3NC3CC3)CC2)c1 |  | 
90% | 16000 nM |  |  |  | Cc1ccc2nc(N3CCN(Cc4cc(Cl)ccc4Cl)CC3)c(NC3CC3)nc2c1 |  | 
90% | 4100 nM |  |  |  | COc1ccc2nc(N3CCN(Cc4cc(Cl)ccc4Cl)CC3)c(NC3CC3)nc2c1 |  | 
105% | 90 nM |  |  |  | CN(C)C(=O)c1ccc2nc(NC3CC3)c(N3CCN(Cc4cc(Cl)ccc4Cl)CC3)nc2c1 |  | 
 | 29 nM | 78 | 3980 nM | 14 | Cc1cc2nc(NC3CC3)c(N3CCN(Cc4ccc(F)cc4F)CC3)nc2cn1 | 23% | 
107% | 174 nM |  |  |  | N#Cc1ccc2nc(N3CCN(Cc4cc(Cl)ccc4Cl)CC3)c(NC3CC3)nc2c1 |  | 
90% | 1200 nM |  |  |  | Fc1ccc2nc(N3CCN(Cc4cc(Cl)ccc4Cl)CC3)c(NC3CC3)nc2c1 |  | 
110% | 53 nM |  |  |  | Clc1ccc(Cl)c(CN2CCN(c3nc4cnccc4nc3NC3CC3)CC2)c1 |  | 
 | 39 nM | 80 | 50.1 nM | 21 | Fc1ccc(CN2CCN(c3nc4cnccc4nc3NC3CC3)CC2)c(F)c1 | 40% | Activity (Rattus norvegicus [15]): Dose-Dependent Effect; Ki [5]: 7 nM; Papp A→B [7]: 16 ×10⁻⁶ cm/s; efflux ratio (P-gp (MDR1, ABCB1)): 0.5; Activity (Mus musculus [16]): inactive
110% | 14000 nM |  |  |  | Cc1cccc(CN2CCN(c3nc4ccccc4nc3NC3CC3)CC2)c1 |  | 
 | 151 nM |  | 126 nM |  | Fc1ccc(F)c(CN2CCN(c3nc4cnccc4nc3NC3CC3)CC2)c1 | 40% | 
 | 29 nM | 15 |  | 638 | Fc1ccc(Cl)cc1CN1CCN(c2nc3cnccc3nc2NC2CC2)CC1 |  | 
89% | 2100 nM |  |  |  | Clc1ccc(Cl)c(CN2CCN(c3nc4ccccc4nc3NC3CC3)CC2)c1 |  | 
